M5 ag = human M5 muscarinic receptor agonists, primary screen, CHO-K1 cells, Fluo-8 calcium fluorescence. activation, % at 3 µM. hit rate 0.19% among 360,000. CHO-K1 hM5 cells; 0% DMSO wells, 100% maximal acetylcholine response. AID 624037, 2012. Muscarinic acetylcholine receptor M5 (Homo sapiens), P08912;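 active = activation above the run's mean over test compounds plus 3 SD, cut at about 23% in these data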;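 note: signal is peak over basal fluorescence ratio across the kinetic read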
M1 ag = human M1 muscarinic receptor agonists, primary screen, Fluo-8 calcium fluorescence, CHO-K1 cells, HTS; Muscarinic acetylcholine receptor M1 (Homo sapiens), P11229; AID 588814, 2011; hit rate 0.33% among 360,000; CHO-K1 hM1, agonist mode; 0% DMSO, 100% acetylcholine EC100; activation, % at 3 µM;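 active = activation above the run's mean compound activation plus 3 SD, cut at about 16% in these data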;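 note: peak over basal fluorescence ratio within a 140 s kinetic read after compound addition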
Target sequence (P11229 whole entry, looked up): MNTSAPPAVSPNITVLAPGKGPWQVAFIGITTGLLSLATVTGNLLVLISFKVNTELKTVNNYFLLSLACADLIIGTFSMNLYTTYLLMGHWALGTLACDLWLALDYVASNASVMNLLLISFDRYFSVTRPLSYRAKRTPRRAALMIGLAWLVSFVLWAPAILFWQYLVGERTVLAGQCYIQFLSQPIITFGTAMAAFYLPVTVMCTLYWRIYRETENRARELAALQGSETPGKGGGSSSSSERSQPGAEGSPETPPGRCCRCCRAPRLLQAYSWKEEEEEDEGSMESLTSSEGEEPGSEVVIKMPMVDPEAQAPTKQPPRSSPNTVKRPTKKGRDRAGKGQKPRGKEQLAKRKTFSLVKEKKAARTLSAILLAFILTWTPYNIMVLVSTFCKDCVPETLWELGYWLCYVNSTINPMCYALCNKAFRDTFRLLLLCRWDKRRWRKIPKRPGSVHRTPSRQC
M5 PAM = human M5 muscarinic receptor positive allosteric modulators, primary screen, CHO-K1 cells, Fluo-8 calcium fluorescence; Muscarinic acetylcholine receptor M5 (Homo sapiens), P08912; AID 624038, 2012; CHO-K1 hM5, ACh EC20 PAM; 0% = ACh EC20, 100% = ACh EC100; hit rate 0.3% among 360,000; activation, % at 3 µM;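 active = activation above the run cutoff, the mean activation of all test compounds plus 3 SD, cut at about 18% in these data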
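Probe or stimulus: acetylcholine, EC20 level; Assay system: human M5 receptor in CHO-K1 cells; Schedule: compound preincubation 140 s before EC20 acetylcholine addition; Technique: intracellular calcium via Fluo-8 fluorescence; Dosing: single-point, 3 µM nominal; Read-out basis: percent activation from peak-over-basal fluorescence ratio, scaled EC20-to-EC100 acetylcholine; Repeats: one well per compound, no replicates.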
CHRM1 PAM = human M1 muscarinic receptor positive allosteric modulators, primary screen, CHO-K1 cells, Fluo-8 calcium fluorescence, 1536-well. AID 588819, 2011. Muscarinic acetylcholine receptor M1 (Homo sapiens), P11229. CHO-K1 hM1, ACh EC20; 0% = ACh EC20, 100% = maximal ACh. activation, % at 3 µM. hit rate 0.088% among 360,000; in the data active = activation above about 19%, passing the limit was not always enough
CHRM5 antagonist = human M5 muscarinic receptor antagonists, primary screen, CHO cells, Fluo-8 calcium fluorescence. Muscarinic acetylcholine receptor M5 (Homo sapiens), P08912. inhibition, % at 3 µM. AID 624040, 2012. hit rate 0.59% among 360,000. CHO-hM5 cells, ACh EC80;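 active = inhibition above a per-plate cutoff, the mean of that plate's test compounds plus 3 SD, cut at about 27% in these data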
CHRM1 antagonist = human M1 muscarinic receptor antagonists, primary screen, CHO-K1 cells, Fluo-8 calcium fluorescence, 1536-well. inhibition, % at 3 µM. CHO-K1 hM1, ACh EC80 antagonist. hit rate 1.3% among 360,000. Muscarinic acetylcholine receptor M1 (Homo sapiens), P11229;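 active = percent inhibition above its own plate's cutoff, namely the mean of that plate's compound wells plus 3 SD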;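 note: peak over basal fluorescence ratio during 140 s after agonist addition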
Of the large screens only hits and unclear results are named; the others gave an inactive call. Only some compounds are listed: those with a hit (about 2.1% of all), similar ones and a draw of the others.

COc1ccc(CNC(=O)COc2ccc(S(=O)(=O)N3CCOCC3)cc2)cc1	none
CN(C)/C=N/c1cnc(C(=O)c2ccc(Cl)cc2)n1C	CHRM1 PAM 26.0
Cc1cccc(OCCNC(=O)CCNS(=O)(=O)c2ccc3ccccc3c2)c1	none
CCOc1ccc(NS(=O)(=O)c2ccc(C(=O)N3CCCC(C)C3)cc2)cc1 (configuration not stated)	M5 ag 36, M1 ag 39, CHRM1 antagonist 28
O=C(CN1CCN(c2ncc(C(F)(F)F)cc2Cl)CC1)N1CCN(c2ncc(C(F)(F)F)cc2Cl)CC1	none
CN(C)NC(=S)NC1CCS(=O)(=O)C1 (configuration not stated)	M5 PAM 21.1
O=C(NCc1ccco1)c1cnn2c1NC(c1ccc(Br)cc1)CC2C(F)(F)F (configuration not stated)	none
CN(C)CCOCCOc1ccccc1-c1ccccc1	none
CN1CCN(C(=O)C2CCN(c3ncc(C(F)(F)F)cc3Cl)CC2)CC1	CHRM1 antagonist 72
CCn1c(SCC(=O)O)nnc1-c1ccc(S(=O)(=O)N2CCCC2)cc1	none
Cn1nc(C(=O)NNC(=O)CCOc2ccc(C(C)(C)C)cc2)c2ccccc2c1=O	none
Cc1ccc(S(=O)(=O)N2CCN(C(=O)COC(=O)/C=C/c3ccc(F)cc3)CC2)c(C)c1	none
Nc1nc(NCCO)nc(NC2CCCCC2)c1[N+](=O)[O-]	none
O=C(OCCOCCN=C1NS(=O)(=O)c2ccccc21)c1ccncc1	none
O=C(CN1CCCCC1)N1N=C(c2cccs2)CC1c1cccs1 (configuration not stated)	CHRM5 antagonist 38, CHRM1 antagonist 97
O=C(O)c1ccc(S(=O)(=O)c2ccccc2C(=O)O)c([N+](=O)[O-])c1	none
Cc1cc(/C=C2/SC(=S)N(c3ccc([N+](=O)[O-])cc3)C2=O)c(C)n1-c1cccnc1	none
c1cnc(N2CC[N+]3(CCCC3)CC2)nc1	CHRM1 antagonist 33
Nc1nnc(CC(=O)NCc2ccccc2)s1	none
CC(c1ccccc1)N(CCC(c1ccccc1)C1CCOC(C)(C)C1)C(=O)c1ccco1 (configuration not stated)	CHRM5 antagonist 30
COc1ccccc1N1CCN(CCCNc2cc(=O)n(C)c(=O)n2C)CC1	none
COc1ccc(-c2[nH]ncc2CN2CCCC(C(=O)c3cccc(OC)c3)C2)cc1 (configuration not stated)	none
CCc1nc2ccc(C(=O)NCCOc3ccc(OC)cc3)cn2c1N(CCC(C)C)CCN(C)C	M1 ag 33.9
CS(=O)(=O)N(Cc1ccc(C(=O)NN=C2CCCCCC2)cc1)c1ccccc1	M5 PAM 25
COc1ccc(C(=O)N/N=C/c2ccc3cccc(OCc4ccccc4)c3n2)cc1	CHRM1 antagonist 31
COCCNCCOc1ccccc1-c1ccccc1	M5 PAM 18.9
CCOc1cccc(-c2c(C(=O)N/N=C/c3ccncc3)nnn2-c2nonc2N)c1	none
Cc1c(NC(=O)c2cc(-n3cnnc3)ccc2Cl)cccc1-c1nc2ccccc2s1	none
CCCCN(CC)CCCNC(=O)C1CCN(c2ncnc3c2sc2cccc(F)c23)CC1	CHRM1 antagonist 42.0
CCOc1ccc(S(=O)(=O)Nc2ccc(C(=O)N3CCCC3)cc2)cc1	none
Cc1cc(=O)oc(C)c1C(=O)N1CCN(C)CC1	none
O=C1CCCc2c1nc(-c1ccc([N+](=O)[O-])cc1)n2O	none
Cc1ccc(NC(=O)c2cncc(Br)c2)nc1	none
CCOc1ccc(N2CC(C(=O)Nc3nnc(CC)s3)CC2=O)cc1 (configuration not stated)	CHRM1 PAM 28
O=C(CC1SC(=Nc2ccccc2)N(CCCCO)C1=O)NCc1ccccc1 (configuration not stated)	none
CN1CCS/C1=C\C=C1/SC(=S)N(CC(=O)O)C1=O	M5 ag 49
CC(C)CN1C(Nc2ccccc2)=NC[C@@H]1C	none
COC(=O)C1=C(C)NC2=C(C(=O)CCC2)C1c1ccc(-c2ccsc2C(=O)OC)o1 (configuration not stated)	M1 ag 25.3
C/C(=N\OC(=O)c1c(-c2ccccc2Cl)noc1C)c1nccs1	none
CCC1CCCCN1C(=O)CSc1nnc(-c2ccco2)o1 (configuration not stated)	none
OCCCNCc1ccc(N(c2ccccc2)c2ccccc2)cc1	CHRM1 antagonist 70.5
CCOC(=O)[C@]12CCC=C1N(CCC1=CCCCC1)C(=O)[C@H](CC(=O)N1CCN(C(=O)C3CC3)CC1)C2	none (no result: M1 ag, CHRM1 PAM, CHRM1 antagonist)
c1ccc2c(c1)CCCN2c1nc2ccccc2n2cnnc12	none
COC(=O)c1cccc(NC(=O)Nc2ccc(Cl)cc2)c1	CHRM1 antagonist 38
Nc1nc(Nc2ccccc2F)nc(NCc2ccccc2)c1[N+](=O)[O-]	M5 PAM 19.1
COc1cc(C(=O)NC(CCSC)C(=O)OCc2cc([N+](=O)[O-])cc3c2OCOC3)cc(OC)c1OC (configuration not stated)	CHRM1 antagonist 25.9
COc1ccc(N(CC(=O)Nc2ccccc2OC)S(=O)(=O)c2ccc(NC(C)=O)cc2)cc1	CHRM5 antagonist 31.8
Cc1ccc(-c2csc(NC(=O)c3cc([N+](=O)[O-])ccc3N3CCOCC3)n2)cc1	none
C#CCOC(=O)CCC(=O)NCCc1ccccc1	none
O=C1CCCN1c1cc(Cl)cc(Cl)c1	none
Cc1ccc(C(=O)NNC(=O)c2ccc3ncccc3c2)cc1	none
O=C(NC(NNc1ccc([N+](=O)[O-])cc1)(C(F)(F)F)C(F)(F)F)c1ccc(F)cc1	CHRM5 antagonist 28.9
Cc1cc(C)c(NN=c2c(=O)c3ccccc3c2=O)c(C)c1	CHRM1 antagonist 34.5
COc1cc(/C=C(/C#N)c2ccc(F)cc2)ccc1Oc1ccc([N+](=O)[O-])cn1	CHRM5 antagonist 35.4
CCN(CC)c1ccc2nc3ccc(N)cc3[n+](-c3ccccc3)c2c1	none
CCOC(=O)c1sc2nc3c(cc2c1N)COC(C(C)C)C3 (configuration not stated)	none

Compound activity (PubChem BioAssay)
